Measurements as given in ChEMBL document CHEMBL4257584, “Sterol 14α-Demethylase Structure-Based Optimization of Drug Candidates for Human Infections with the Protozoan Trypanosomatidae” (J Med Chem, 2018).

Columns and labels:
[1] = Intrinsic clearance in Sprague-Dawley rat liver microsomes at 1 uM preincubated for 5 mins followed by NADPH addition and measured after 45 mins by LC/MS/MS analysis; type: ADME, microsome; details: read-out: CLH
[2] = Hepatic clearance in Sprague-Dawley rat liver microsomes at 1 uM preincubated for 5 mins followed by NADPH addition and measured after 45 mins by LC/MS/MS analysis; type: ADME, microsome
Method in brief: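 Pooled liver microsomes at 0.5 mg/mL: human (mixed gender), male Sprague-Dawley rat, or male CD-1 mouse, with test compound at 1 μM, triplicate. In vitro t1/2 is scaled to CLint (45 mg microsomes/g liver; 45 g liver/kg scaling factor). CLhep uses well-stirred model with hepatic blood flow 21 (human), 70 (rat), 90 (mouse) mL/min/kg.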

[3] = Intrinsic clearance in CD1 mouse liver microsomes at 1 uM preincubated for 5 mins followed by NADPH addition and measured after 45 mins by LC/MS/MS analysis; type: ADME, microsome; details: read-out: CLH
[4] = Half life in CD1 mouse liver microsomes at 1 uM preincubated for 5 mins followed by NADPH addition and measured by LC/MS/MS analysis; type: ADME, microsome; details: mouse, microsomes, 1 µM
[5] = Maximum plasma concentration in BALB/c mouse at 25 mg/kg, po via gavage by […]; type: ADME, organism-based; design: dose 25 mg/kg, route oral
Method in brief: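 Single oral gavage dose of 25 mg/kg in BALB/c mice; blood sampled at 1, 2, 4, 6, 10, 16, 24 h. Plasma is diluted in PBS with ketoconazole internal standard, extracted with 80% acetonitrile, dried and redissolved. Analysed by reversed-phase HPLC with UV at 291/250 nm, 0.1 μM detection limit. Lifetime is time until undetectable.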

[6] = Drug uptake in BALB/c mouse heart at 25 mg/kg, po via gavage measured after 4 hrs post dose by […]; type: ADME, organism-based; details: read-out: Drug uptake
Method in brief: (§1)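 BALB/c mice get a single oral gavage dose of 25 mg/kg; tissues are collected 4 h post-dose. About 100 mg tissue is diluted 5-fold in PBS and homogenized. Homogenate is extracted as for plasma (ketoconazole internal standard, acetonitrile extraction) and quantified by HPLC-UV at 291 nm, 0.1 μM detection limit, n=2.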

[7] = Drug uptake in BALB/c mouse brain at 25 mg/kg, po via gavage measured after 4 hrs post dose by […]; type: ADME, organism-based; details: read-out: Drug uptake; method in brief: as §1
[8] = test system: Mus musculus; assay: Toxicity in Swiss Webster mouse assessed as effect on motility at 200 mg/kg, po administered as single dose measured after 48 hrs; type: organism-based; details: in vivo
Method in brief: (§2)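 Swiss Webster mice (21–23 g, n=3) get a single oral 200 mg/kg dose, given as in the PK study. They are inspected for toxic and sub-toxic signs per OECD guidelines (behaviour, motility, neurological state, skin, fur), and body weight is tracked 0–48 h. At 48 h, mice are euthanized and organ weights are normalized to body weight. Blood is taken for haematology and plasma biochemistry.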

[9] = test system: Mus musculus; assay: Toxicity in Swiss Webster mouse assessed as effect on skin at 200 mg/kg, po administered as single dose measured after 48 hrs; type: organism-based; details: in vivo; method in brief: as §2
[10] = test system: Mus musculus; assay: Toxicity in Swiss Webster mouse assessed as effect on fur profile at 200 mg/kg, po administered as single dose measured after 48 hrs; type: organism-based; details: in vivo; method in brief: as §2
[11] = test system: Mus musculus; assay: Toxicity in Swiss Webster mouse assessed as effect on heart weight at 200 mg/kg, po administered as single dose measured after 48 hrs; type: organism-based; details: in vivo; method in brief: as §2

`O=C(N[C@@H](Cn1ccnc1)c1c(F)cc(-c2ccc(F)cc2)cc1F)c1ccc(-c2nnc(-c3ccccc3)o2)cc1` gave a CLint scaled at 1 µM [1] of 55.8 mL/min/kg, a CLhep predicted at 1 µM [2] of 31.1 mL/min/kg and a CLint scaled at 1 µM [3] of 237 mL/min/kg. For the same compound, the t1/2 [4] was 23 min, the Cmax [5] was 25 µM and the concentration at 4 h [6] was 56 µM. The concentration at 4 h [7] was 3 µM, the Activity [8] was “Non-Toxic” and the Activity [9] was “Non-Toxic”. For the same compound, the Activity [10] was “Non-Toxic” and the Activity [11] was “Non-Toxic”.
